Mdm2 ligase inh = MDM2-luciferase reporter signal enhancers, primary screen, MDM2 E3 ligase inhibitor project, cell-based, luminescence, 1536-well; E3 ubiquitin-protein ligase Mdm2 (Homo sapiens), Q00987; cell-based MDM2 ubiquitination luciferase reporter, 2 h; 0 = plate control, 100 = twice control, blank-subtracted; signal enhancement, % at 5 µM; actives 0.11% (n = 210,000);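 active means signal enhancement of 30% or more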;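 further: luminescence tracks abundance of the self-degrading MDM2-luciferase fusion protein; higher signal means inhibition of MDM2 E3 ligase activity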
Target sequence (Q00987 whole entry, looked up, the tested form may be a part): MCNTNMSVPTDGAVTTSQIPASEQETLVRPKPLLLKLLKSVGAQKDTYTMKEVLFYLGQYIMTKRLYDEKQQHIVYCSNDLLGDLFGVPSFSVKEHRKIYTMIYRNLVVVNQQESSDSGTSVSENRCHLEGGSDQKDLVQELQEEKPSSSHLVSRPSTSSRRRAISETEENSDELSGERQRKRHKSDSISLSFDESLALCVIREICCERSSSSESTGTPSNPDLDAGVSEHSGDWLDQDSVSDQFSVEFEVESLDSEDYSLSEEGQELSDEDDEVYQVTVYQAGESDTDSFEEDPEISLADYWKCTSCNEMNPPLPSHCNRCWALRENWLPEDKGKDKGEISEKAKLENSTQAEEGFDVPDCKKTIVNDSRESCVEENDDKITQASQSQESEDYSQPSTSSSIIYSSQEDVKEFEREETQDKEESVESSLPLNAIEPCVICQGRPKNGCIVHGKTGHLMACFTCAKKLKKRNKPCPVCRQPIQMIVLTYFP
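Material: Stable MDM2–luciferase fusion reporter cells | Amount: 2000 cells seeded into each well | Dosing: One concentration, 5 µM, with 0.2% DMSO | Incubation: 4 h cell settling then 2 h compound exposure, 37 °C | Measured by: Luciferase luminescence | Read-out basis: % enhancement relative to plate controls after blank subtraction | Benchmarks: Control and blank well means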
Pf gamet viab = late stage P. falciparum gametocyte viability inhibitors, primary screen, ATP luminescence, HTS | inhibition, % at 10.9 µM | actives 0.065% (n = 150,000) | P. falciparum stage V gametocytes, 24 h;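 active means inhibition above the mean plus 3 SD of compounds within the control limits, set per campaign, cut at about 38% in these data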;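 further: 0% = DMSO wells and 100% = medium only without gametocytes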
Wee1 stabilizer = Wee1 degradation inhibitors, primary screen, cell-based, HeLa, Wee1K328M-luciferase, luminescence; Wee1-like protein kinase (Homo sapiens), P30291; HeLa Luc-Wee1K328M stability; 100% = proteasome inhibitor MG132 effect; reporter increase, % at 5 µM; actives 1.2% (n = 220,000); AID 1321, 2008;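 active means activation above the mean of all tested compounds plus 3 SD, set per screening run, cut at about 8.8% in these data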;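 further: cells exposed to compound for 20 h before luminescence read; 0% = DMSO alone and 100% = MG132 at 30 µM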
Hsp70 activator = Hsp70 transcriptional activators, primary screen, cell-based, HeLa, Hsp70 promoter luciferase, luminescence, 10 µM; HeLa Hsp70 promoter luciferase reporter; scaled: vehicle 0, proteasome-inhibitor control 100%; activation, % at 10 µM; actives 0.04% (n = 200,000); AID 1203, 2008;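 active means activation above the mean across all tested compounds plus 3 SD, cutoff set per campaign, cut at about 5.5% in these data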;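 further: 100% = MG132 at 30 µM as the positive control and 0% = DMSO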
Wee1 degr conf = Wee1 degradation inhibitors, confirmation, cell-based, HeLa, Wee1K328M-luciferase, luminescence, triplicate. shares compounds with Wee1 stabilizer. HeLa Luc-Wee1K328M degradation; vehicle 0%, proteasome-blocked wells 100%. activation, % at 5 µM. actives 4% (n = 1,100). AID 1410, 2008; in the data active means activation above about 8.9%
* = called active by the depositor; . = no result given. Shown are actives, neighbours in structure and some others; about 1.3% of the full set was active somewhere.

SMILES	Mdm2 ligase inh	Pf gamet viab	Wee1 stabilizer	Hsp70 activator	Wee1 degr conf
CCOc1ccc(S(=O)(=O)N(C)c2ccc(OCC(=O)N3c4ccc(C)cc4C4CN(C)CCC43)cc2)cc1 (centres undefined)	-51	-1	13*	0	0
CC(C)(C)c1ccc(/C=N/NC(=S)NCc2ccccc2)cc1	5	22	17*	0	0
CCn1cc(C(=O)OCC(=O)c2ccccc2)c(=O)c2ccc(C)nc21	2	-4	12*	0	-1
CCOC(=O)c1ccccc1NC(=S)N1CC(C)CC(C)C1 (centres undefined)	-14	2	15*	0	2
Cc1ccc(NC(=O)COC(=O)CNC(=O)c2ccc(Br)cc2)c(C)c1	-1	7	14*	0	1
C=CCNC(=S)N1CCN(S(=O)(=O)c2ccc(C)cc2)CC1	-5	19	17*	.	3
CC(C)NC(=S)N=Nc1c(O)[nH]c2ccc(C(C)C)cc12	-19	13	15*	0	0
O=C(c1ccc(S(=O)(=O)N2CCCCC2)cc1)N1CCN(c2ccccc2F)CC1	-2	11	0	0	.
COc1cccc2cc(C(C)N(CCCN3CCOCC3)C(=S)Nc3cc(C)ccc3C)oc12 (centres undefined)	-17	-13	14*	0	3
O=C(c1ccc(S(=O)(=O)NCC2CCCO2)cc1)N1CCN(c2ccccc2F)CC1 (centres undefined)	-13	-29	26*	0	1
COc1ccc(/C=N/N=C(\N)c2nonc2N)cc1OC	22	-24	11*	0	0
CC(C)NC(=S)NC(=O)/C=C/c1ccc(F)cc1	-1	-3	-2	0	.
Cc1ccc(S(=O)(=O)NCC2CCC(C(=O)NCc3cccnc3)CC2)cc1 (centres undefined)	-23	.	1	0	.
CCOC(=O)C(C)Oc1cccc2c(=O)n(CC(=O)NCc3ccc(F)cc3)ccc12 (centres undefined)	-5	-11	1	.	.
Cc1cc2nc(-c3cccc(NC(=O)c4ccc(Br)o4)c3C)oc2cc1C	-12	.	14*	0	0
COc1cccc(NC(=O)c2cc(Cl)nnc2Cl)c1	-8	-3	1	0	.
CC(C)COC(=O)c1ccccc1N1C(=O)C2C3CCC(C3)C2C1=O (centres undefined)	18	15	-1	0	.
O=C(Cn1cnc2ccccc2c1=O)NCCC(=O)Nc1ccc2c(c1)OCCO2	6	.	-2	0	.
O=C(CSc1nc2ccccc2s1)NCc1cc([N+](=O)[O-])ccc1O	.	-41	.	.	.
CCCN(CC1CC1)C(=O)CSc1nnc(-c2cc(-c3cccs3)nc3ccccc23)o1	-14	.	19*	0	-2
CC(C)NS(=O)(=O)c1ccc(OCC(=O)N2CCc3ccccc3C2)cc1	-13	5	13*	0	3
COc1cc(NC(=O)c2ccc(Cl)cc2Cl)ccc1-c1cc2ccccc2oc1=O	-10	.	2	0	.
Cc1nc2ccccc2n1CCN1CCOCC1	-7	-9	12*	0	-1
COc1ccc(NS(=O)(=O)c2cc(NC(=O)c3ccccc3F)ccc2N2CCCC2)cc1	-23	-3	14*	.	-2
O=C(Nc1ccc(Cl)c(Cl)c1)C1CCCCC1	.	21	.	.	.
SMILES	Mdm2 ligase inh	Pf gamet viab	Wee1 stabilizer	Hsp70 activator	Wee1 degr conf
CCCNc1cc(C)oc(=O)c1C(=O)CCC	-12	.	3	0	.
C/C(=N\Nc1nc2ccccc2[nH]1)c1ccc2c(c1)OCO2	-3	4	1	0	.
Cc1ccc(S(=O)(=O)N2CCN(CC(=O)N(CC(C)C)c3c(N)n(CC(C)C)c(=O)[nH]c3=O)CC2)c(C)c1	0	-11	3	0	.
CCc1cc2cc(C)cc(C)c2nc1SCC(=O)Nc1cc(C)on1	2	3	11*	0	0
COc1ccc2c3n(nc2c1)CCN=C3c1ccc(Cl)cc1	.	-14	.	.	.
CS(=O)(=O)N(CC(=O)Nc1ccccc1Br)Cc1ccccc1	.	15	.	.	.
O=CN1CCN(C(=O)c2ccc(-c3nc4ccccc4s3)s2)CC1	-25	-23	17*	0	2
CCCCCc1cc(=O)oc2c(C(CCN(CC)CC)c3ccc(N(C)C)cc3)c(OC)cc(OC)c12 (centres undefined)	-20	4	.	.	.
COc1cccc(Oc2cc(Cl)nc(N)n2)c1	.	16	.	.	.
CCN1CCN(c2ccc([N+](=O)[O-])cc2S(=O)(=O)N2CCOCC2)CC1	1	.	11*	0	4
CNc1oc(-c2ccccc2Cl)nc1C#N	-18	1	13*	0	0
O=C(CSc1nc2ncccc2[nH]1)Nc1ccc2c(c1)OCO2	-8	1	-4	.	.
COCCCN(C(=O)c1ccccc1F)c1nc(-c2ccc(OC)cc2)cs1	.	-17	.	.	.
Cc1ccc(C(=O)C(c2ccccc2)N2Cc3ccccc3C2=N)cc1 (centres undefined)	4	.	4	0	.
C(=N\Nc1nc2ccccc2[nH]1)/c1ccc2c(c1)OCO2	-10	2	12*	0	3
CC1(C)CC(=O)C2=C(C1)N=C1SCCC(=O)N1C2c1cccc([N+](=O)[O-])c1 (centres undefined)	9	-3	12*	0	0
CCC(C)n1c(SCC(=O)Nc2cc(C(C)(C)C)nn2-c2ccccc2)nc2ccccc2c1=O (centres undefined)	2	15	2	0	.
COc1ccc(/C=N/NC(=O)CCc2n[nH]c(=O)[nH]c2=O)cc1OC	-12	3	4	0	.
COc1ccc(C(=S)Nc2ccc(N(C)C)cc2)cc1	-2	1	8	0	.
COc1ccc2nc(Nc3nc(C)c(C(C)=O)s3)sc2c1	-30	.	12*	1	5
CC(C)CCN(C(=O)Nc1ccccc1)C(C)c1cccs1 (centres undefined)	-1	.	-2	0	.
COc1ccc(OC)c(/C=C/C(=O)Nc2ccc3c(c2)CCC3)c1	-12	4	4	0	.
CCOc1ccc(Cc2noc3c2C(=O)CCC3)cc1OCC	-10	13	17*	1	2
Cc1c(NC(=O)C(C)OC(=O)c2cccs2)c(=O)n(-c2ccccc2)n1C (centres undefined)	-18	7	30*	0	0
NNC(=O)CN1C(c2ccccc2Br)=Nc2ccc(Br)cc2C1c1ccccc1 (centres undefined)	.	-6	11*	0	-1

Screening results from PubChem BioAssay.
